The source made the active and inactive calls.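 Rule for the calls: active = mean IC50 below 20 µM in the confirmatory beta-arrestin antagonist test; inactive = the rest.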
Biological target: Apelin receptor (Homo sapiens) (UniProt P35414)
Assay: blockers of apelin-13-driven APJ signaling – cell-based, CHO-K1 AGTRL-1, PathHunter luminescence, set 5, SAR follow-up (AID 504436)
Conditions: CHO-K1 APJ beta-arrestin PathHunter, antagonist
How it was run: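 System: CHO-K1 PathHunter APJ beta-arrestin cells / Detection: luminescence from beta-gal fragment complementation upon beta-arrestin recruitment / Times: overnight seeding, 90 min exposure at 25 °C, 60 min detection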

Chain of Apelin receptor (Homo sapiens) (P35414 whole entry, looked up): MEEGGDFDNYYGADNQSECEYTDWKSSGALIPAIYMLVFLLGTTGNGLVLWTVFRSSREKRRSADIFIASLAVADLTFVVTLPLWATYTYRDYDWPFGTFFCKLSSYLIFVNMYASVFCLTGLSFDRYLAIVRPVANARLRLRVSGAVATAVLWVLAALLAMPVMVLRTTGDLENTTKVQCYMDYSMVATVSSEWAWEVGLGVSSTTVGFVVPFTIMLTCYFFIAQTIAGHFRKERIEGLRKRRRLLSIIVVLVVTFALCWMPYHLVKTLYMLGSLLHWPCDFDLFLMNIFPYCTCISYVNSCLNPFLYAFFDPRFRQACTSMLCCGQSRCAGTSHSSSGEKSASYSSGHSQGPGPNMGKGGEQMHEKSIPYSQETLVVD

In the case of `Cc1ccnc(SCc2cc(=O)c(NC(=O)c3ccc([N+](=O)[O-])cc3)co2)n1`, the IC50 is reported as > 79 µM (inactive).

Compound `Cc1ccc(SCc2cc(=O)c(OC(=O)c3ccc(Cl)c([N+](=O)[O-])c3)co2)cc1` has an IC50 of 12.8 µM.

In the case of `O=C(Oc1coc(CSc2ccc(OC(F)(F)F)cc2)cc1=O)c1ccc(Cl)c([N+](=O)[O-])c1`, the IC50 is reported as “inactive”.

With `COc1ccc(SCc2cc(=O)c(OC(=O)c3ccc(Cl)c([N+](=O)[O-])c3)co2)cc1` the IC50 was 8.27 µM.

For `O=C(Oc1coc(CN2CCOCC2)cc1=O)c1ccccc1`, the IC50 was > 79 µM (inactive).

`O=C(Oc1coc(CN2CCOCC2)cc1=O)c1ccc([N+](=O)[O-])cc1` showed an IC50 of 16.4 µM.

In the case of `Cc1cc(C)nc(SCc2cc(=O)c(OC(=O)c3ccc(-c4nccs4)cc3)co2)n1`, the IC50 is reported as > 79 µM (inactive).

For `O=C(Oc1coc(CSc2ccc(Cl)cc2)cc1=O)c1ccc(Cl)c([N+](=O)[O-])c1`, the IC50 was 4.53 µM.
